Laboratory results from ChEMBL document CHEMBL1148984, “Bioactive compounds from the seeds of Punica granatum (pomegranate)” (2004).

Columns and labels:
Plasma [1] = test: Antioxidant activity against LDL-susceptible to oxidation in New Zealand White rabbit plasma assessed as increase in conjugated diene formation at 12.5 ug/mL after 30 mins; type: functional, Oryctolagus cuniculus
Outline: (§1)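 LDL in phosphate-buffered KCl dialysis buffer (pH 7.4), dialysed 4 h at 4 °C in the dark and diluted to 0.25 mg LDL/mL (protein by Lowry, BSA standard). Compound (final 1.25, 2.5 or 5.0 × 10-5 g/mL) or saline vehicle preincubated ~30 min at 20 °C. Oxidation started with CuSO4 (final 5.0 µmol/L), 37 °C for 4 h. A234 monitored; conjugated diene increase = (A4h − A0h)/A0h × 100%.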

Brain [2] = test: Antioxidant activity against lipid peroxidation in Wistar rat brain assessed as inhibition of malondialdehyde release at 12.5 ug/mL by thiobarbituric acid method relative to control; type: functional, tissue-based; set-up: scale not given: the % may be the effect or the level left
Outline: (§2)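 Male Wistar rat brain homogenised fresh (10% w/v) in 50 mM phosphate buffer, pH 7.4; protein by Lowry. Aliquots incubated 30 min at 37 °C with compound (final 1.25, 2.5 or 5.0 × 10-5 g/mL) or saline vehicle. Stopped with SDS, then TBA in HCl/acetic acid, boiled 15 min. Chromogen extracted into n-butanol–pyridine (15:1); A532 read against MDA standards.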

Brain [3] = test: Antioxidant activity against lipid peroxidation in Wistar rat brain assessed as inhibition of malondialdehyde release at 50 ug/mL by thiobarbituric acid method relative to control; type: functional, tissue-based; set-up: scale not given: the % may be the effect or the level left; outline: as §2
Brain [4] = test: Antioxidant activity against lipid peroxidation in Wistar rat brain assessed as inhibition of malondialdehyde release at 25 ug/mL by thiobarbituric acid method relative to control; type: functional, tissue-based; set-up: scale not given: the % may be the effect or the level left; outline: as §2
Plasma [5] = test: Antioxidant activity against LDL-susceptible to oxidation in New Zealand White rabbit plasma assessed as increase in conjugated diene formation at 25 ug/mL after 30 mins; type: functional, Oryctolagus cuniculus; outline: as §1
Plasma [6] = test: Antioxidant activity against LDL-susceptible to oxidation in New Zealand White rabbit plasma assessed as increase in conjugated diene formation at 50 ug/mL after 30 mins; type: functional, Oryctolagus cuniculus; outline: as §1

Structure (SMILES)	Activity (Plasma [1])	Activity (Brain [2])	Activity (Brain [3])	Activity (Brain [4])	Activity (Plasma [5])	Conjugated diene increase (Plasma [6])
O=C1O[C@H]([C@@H](O)CO)C(O)=C1O [ASCORBIC ACID]	3.7%	50.1%				
COc1cc(/C=C/CO[C@@H]2O[C@H](CO[C@@H]3OC[C@](O)(CO)[C@H]3O)[C@@H](O)[C@H](O)[C@H]2O)ccc1O	15.4%	28.9%	35.6%	32.4%	10.5%	7.3%
COc1cc2c(=O)oc3c(OC)c(O)cc4c(=O)oc(c1OC)c2c34	29.8%	18.3%	31.1%	24.6%	27.2%	21%
COc1c(O)cc2c(=O)oc3c(OC)c(O)cc4c(=O)oc1c2c34	27%	21.8%	28.1%	20.1%	28.9%	20.4%
COc1cc(/C=C/CO[C@@H]2O[C@H](CO[C@@H]3OC[C@](O)(CO)[C@H]3O)[C@@H](O)[C@H](O)[C@H]2O)cc(OC)c1O	17.6%	26.5%	32.1%	29.8%	14.4%	12.2%
